NR2E3 ag-1: inhibitors of NR2E3-RetCOR corepressor binding, primary screen, NR2E3 agonist project, biochemical, TR-FRET, GST-NR2E3, biotin-RetCOR; Photoreceptor-specific nuclear receptor (Homo sapiens), Q9Y5X4; 1536-well; inhibition of corepressor binding, % at 4.78 µM; 320,000 compounds, 0.12% hits; AID 2300, 2010;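 active = percent inhibition above the cutoff of mean plus 3 SD of all tested compounds, set per screening campaign, cut at about 20% in these data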;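 note: 0% = DMSO wells and 100% = biotin wells as full block of FRET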
Target sequence (Q9Y5X4 whole entry, looked up): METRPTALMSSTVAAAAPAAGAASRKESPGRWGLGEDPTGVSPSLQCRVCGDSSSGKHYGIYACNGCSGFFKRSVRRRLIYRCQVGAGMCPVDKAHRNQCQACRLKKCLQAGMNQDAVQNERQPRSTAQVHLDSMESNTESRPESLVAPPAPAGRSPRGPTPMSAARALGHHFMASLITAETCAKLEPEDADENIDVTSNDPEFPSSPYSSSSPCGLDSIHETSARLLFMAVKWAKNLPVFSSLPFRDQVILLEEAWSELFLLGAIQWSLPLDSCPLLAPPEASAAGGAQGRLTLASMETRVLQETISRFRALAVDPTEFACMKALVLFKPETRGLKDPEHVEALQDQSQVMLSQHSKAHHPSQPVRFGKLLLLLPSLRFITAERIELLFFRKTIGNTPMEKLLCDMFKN
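system = GST-tagged NR2E3 plus biotinylated RetCOR corepressor | input = 1.35 nM GST-NR2E3 | also added = 7 nM biotin-RetCOR | schedule = 5 h incubation at 4 °C | measured by = TR-FRET with europium anti-GST and streptavidin-D2, 340 nm excitation | read-out = percent loss of FRET ratio relative to control wells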
NR2E3 ag-2: NR2E3 agonists in two-hybrid cells, primary screen, cell-based, luminescence, CHO-S, Gal4-NCOR/VP16-NR2E3. Photoreceptor-specific nuclear receptor (Homo sapiens), Q9Y5X4. luciferase. inhibition of corepressor binding, % at 3.98 µM. 360,000 compounds, 0.35% hits;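 active = inhibition above the mean of all tested compounds plus 3 SD, cut at about 70% in these data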;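 note: 0% = DMSO with NR2E3 transfected cells and 100% = cells lacking NR2E3 construct; higher means lower luciferase signal from less NR2E3 corepressor binding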
JMJD2C inh: inhibitors of GASC-1 histone demethylase, primary screen, biochemical, fluorescence, DELFIA europium; 330,000 compounds, 0.069% hits; GST-JMJD2C(1-420) H3K9me3 demethylation; inhibition, % at 2.35 µM; Lysine-specific demethylase 4C (Homo sapiens), Q9H3R0;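 active = more than half of a compound's replicate wells show inhibition beyond 50%, single wells judged on their own value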;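 note: signal counts dimethyl H3K9 product captured on neutravidin plate; 0% = median of DMSO wells and 100% = 0.3 times that DMSO median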
DAX1 inh-1: DAX1 (NR0B1) inhibitors on StAR promoter, primary screen, cell-based, luminescence, SF-1 (NR5A1), full-length DAX-1 | HEK293T StAR-luciferase reporter, SF-1/DAX-1 repression relief | inhibition, % at 6.8 µM | 370,000 compounds, 1.1% hits;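 active = inhibition above the mean over all tested compounds plus 3 SD, cut at about 3.6% in these data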;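 note: 0% = DAX-1 cells with DMSO and 100% = cells lacking DAX-1 with DMSO; higher inhibition means more luminescence from relief of DAX-1 repression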
DAX1 inh-2: DAX1 (NR0B1) inhibitors, primary screen, cell-based, HEK293, Gal4-DAX1, luciferase luminescence; HEK293 Gal4-DAX1 luciferase reporter; inhibition, % at 6.75 µM; 340,000 compounds, 0.99% hits; AID 504766, 2011; Nuclear receptor subfamily 0 group B member 1 (Homo sapiens), P51843;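 active = inhibition above the mean over all tested compounds plus 3 SD, cut at about 4.2% in these data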;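 note: 0% = DAX1-transfected cells with DMSO and 100% = empty-vector control cells with DMSO; inhibition shows as a rise in luminescence from relieved DAX1 repression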
Target sequence (P51843 207-470 limits assumed): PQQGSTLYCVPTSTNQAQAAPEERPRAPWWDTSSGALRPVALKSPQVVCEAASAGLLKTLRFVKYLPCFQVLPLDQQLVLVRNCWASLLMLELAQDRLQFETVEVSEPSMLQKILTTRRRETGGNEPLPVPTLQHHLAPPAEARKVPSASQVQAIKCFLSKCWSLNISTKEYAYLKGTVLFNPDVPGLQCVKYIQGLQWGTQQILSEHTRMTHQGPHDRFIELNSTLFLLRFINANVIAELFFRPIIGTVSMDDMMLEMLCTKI
SMARCA2 activ: SMARCA2 (BRM) function activators, primary screen, cell-based, luminescence, high throughput | MG213 cells, MMTV-luciferase reporter, dexamethasone, overnight | activation, % at 9.1 µM | 370,000 compounds, 1% hits; in the data active = activation above about 7.8%;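 note: 0% = vehicle wells and 100% = reference activator wells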
* = called active by the depositor. Compounds with a hit are over-represented: about 3.2% of the library has one in this group of screens.

CC(/C=C/C(=O)c1ccc(C)cc1)=C\c1ccccc1 was read as NR2E3 ag-1 1, NR2E3 ag-2 -14, JMJD2C inh 4, DAX1 inh-1 1, DAX1 inh-2 5.3* and SMARCA2 activ 2.
For COC(=O)CCC(=O)OC the results were NR2E3 ag-2 0, DAX1 inh-1 0, DAX1 inh-2 4.4* and SMARCA2 activ -2.
For CCOC(=O)c1ccc(NC(=O)c2ccccc2[N+](=O)[O-])cc1 the results were NR2E3 ag-1 0, NR2E3 ag-2 -31, JMJD2C inh -2, DAX1 inh-1 1, DAX1 inh-2 0 and SMARCA2 activ -2.
Screening CCCc1c(O)c2ccccc2[nH]c1=O returned NR2E3 ag-1 1, NR2E3 ag-2 -21, JMJD2C inh 5, DAX1 inh-1 0, DAX1 inh-2 -1 and SMARCA2 activ 2.
For COc1ccc(C(=O)C(C)OC(=O)c2cccc(S(=O)(=O)Nc3cc(Cl)c(OC)cc3OC)c2)cc1 (stereo not drawn) the results were NR2E3 ag-1 -6, NR2E3 ag-2 80*, JMJD2C inh 1 and DAX1 inh-2 -3.
COc1ccc(CNC(=O)Cn2cc3c(n2)CCCCC3)cc1 was read as NR2E3 ag-1 4, NR2E3 ag-2 1, JMJD2C inh 0, DAX1 inh-1 0, DAX1 inh-2 5.7* and SMARCA2 activ -1.
Nn1c(SCc2cccc3ccccc23)nnc1-c1n[nH]c2c1CCC2 was read as DAX1 inh-1 -1 and SMARCA2 activ 1.
c1ccc(OCCSc2nc3ccccc3[nH]2)cc1 was read as NR2E3 ag-1 3, NR2E3 ag-2 -72, JMJD2C inh 7, DAX1 inh-1 0, DAX1 inh-2 4.7* and SMARCA2 activ 3.
COc1ccc(/C=N/Nc2cc(=O)n(C)c(=O)n2C)cc1OC was read as NR2E3 ag-1 -2, NR2E3 ag-2 -1, JMJD2C inh 52*, DAX1 inh-1 0, DAX1 inh-2 -1 and SMARCA2 activ -2.
For Cc1ccc(NC(=O)CSc2ncccn2)cc1F the results were NR2E3 ag-1 -3, NR2E3 ag-2 -45, JMJD2C inh 3, DAX1 inh-1 -1, DAX1 inh-2 5.7* and SMARCA2 activ 4.
`Cc1ccc(-n2nnnc2SCC(=O)NCC2(N3CCCCC3)CCCCC2)c(C)c1` gave NR2E3 ag-1 2, NR2E3 ag-2 -5, JMJD2C inh 1, DAX1 inh-1 3.6*, DAX1 inh-2 0 and SMARCA2 activ 2.
NC(=O)c1ccc(N=C2C(=O)Nc3ccc([N+](=O)[O-])cc32)cc1 was read as NR2E3 ag-1 1, NR2E3 ag-2 -3, JMJD2C inh -16, DAX1 inh-1 1, DAX1 inh-2 5.3* and SMARCA2 activ -2.
For O=C(NC(=S)NC1CCC(O)CC1)c1ccco1 (stereo not drawn) the results were NR2E3 ag-2 4, JMJD2C inh 1, DAX1 inh-1 4.1*, DAX1 inh-2 0 and SMARCA2 activ -4.
`COc1ccc(S(=O)(=O)NCC(=O)N2CCN(c3ccccn3)CC2)c(OC)c1` gave DAX1 inh-1 -1 and SMARCA2 activ -3.
NS(=O)(=O)c1ccc(NC(=O)CSc2nnc(NC3CC3)s2)cc1 was read as NR2E3 ag-2 6, DAX1 inh-1 1, DAX1 inh-2 1 and SMARCA2 activ 0.
`COc1ccc(C2=CCN(C)C(=O)N2c2ccc([N+](=O)[O-])cc2)cc1` gave DAX1 inh-1 0 and SMARCA2 activ 1.
`CCCC(=O)Nc1ccc(C(=O)NN=C(C2CC2)C2CC2)cc1` gave NR2E3 ag-1 0, NR2E3 ag-2 -13, JMJD2C inh -2, DAX1 inh-1 0, DAX1 inh-2 4.5* and SMARCA2 activ 4.
Screening CN(Cc1ccccc1F)C(=O)C1C2C=CC3(CN(Cc4ccccc4)C(=O)C13)O2 (stereo not drawn) returned DAX1 inh-1 0 and SMARCA2 activ -2.
Screening Cc1cc(C)c(NC(=O)c2sc3nc(C)[nH]c(=O)c3c2C)c(C)c1 returned NR2E3 ag-1 0, JMJD2C inh -3, DAX1 inh-1 0 and SMARCA2 activ -2.
Screening CCOC(=O)N1CCN(C(=S)NC(C)(C)C)CC1 returned NR2E3 ag-1 -3, NR2E3 ag-2 -13, JMJD2C inh 33, DAX1 inh-1 1, DAX1 inh-2 5.2* and SMARCA2 activ 1.
`COC(=O)[C@]12C[C@H](CC(=O)NCCc3ccccc3OC)C(=O)N(Cc3cccc4ccccc34)C1=C[C@H](C(C)C)O[C@@H]2C1CC1` gave DAX1 inh-1 0 and SMARCA2 activ 0.
Screening CCCCNc1ncnc2c1cnn2-c1ccccc1 returned NR2E3 ag-1 1, NR2E3 ag-2 -212, JMJD2C inh 2, DAX1 inh-1 0, DAX1 inh-2 -1 and SMARCA2 activ 0.
`Cc1ccc(CNC(=O)CN2NS(=O)(=O)c3ccccc3C2=O)cc1` gave NR2E3 ag-2 -7, DAX1 inh-1 1, DAX1 inh-2 1 and SMARCA2 activ -5.
Screening ClC1(Cl)CC1CSc1nc2ccccc2[nH]1 (stereo not drawn) returned NR2E3 ag-1 2, NR2E3 ag-2 -66, JMJD2C inh 181, DAX1 inh-1 3, DAX1 inh-2 0 and SMARCA2 activ 3.
`COC(=O)CCCCCCCC(=O)Nc1nnc(C(F)(F)F)s1` gave NR2E3 ag-1 0, NR2E3 ag-2 2, JMJD2C inh -3, DAX1 inh-1 0, DAX1 inh-2 6.1* and SMARCA2 activ 1.
Screening CC(=O)n1cc(/C=N/NC(=O)c2ccccc2O)c2ccccc21 returned NR2E3 ag-1 0, NR2E3 ag-2 -48, JMJD2C inh -16, DAX1 inh-1 0, DAX1 inh-2 5.0* and SMARCA2 activ 3.
Screening Cc1cc(NC(=O)CSc2nc3c(cc2C#N)CCC3)no1 returned NR2E3 ag-1 4, NR2E3 ag-2 -192, JMJD2C inh 14, DAX1 inh-1 3, DAX1 inh-2 4.7* and SMARCA2 activ 2.

Screening data as filed in PubChem BioAssay.
